≈ marks a conversion by molar mass, not a printed value.
How the values were obtained:
Type in all cases: functional
[1] = tested on: Pseudomonas aeruginosa; experiment: Antimicrobial activity against Pseudomonas aeruginosa PA14 PA0667 harboring mutation in putative metallopeptidase by Etest method
Summary of the method: (§1)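 Overnight LB cultures (37°C) diluted in sterile 0.85% NaCl to about 1 × 10^7 CFU/ml. 100 µl spread on Mueller-Hinton agar, one Etest strip per plate, 18 h at 37°C. Ceftazidime, imipenem and meropenem tested. Wild-type PA14 plate included in each set. Each mutant verified in triplicate.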

[2] = tested on: Pseudomonas aeruginosa; experiment: Antimicrobial activity against Pseudomonas aeruginosa PA14 PA0479 harboring mutation in putative transcriptional regulator, LysR family by Etest method; summary of the method: as §1
[3] = tested on: Pseudomonas aeruginosa; experiment: Antimicrobial activity against wild type Pseudomonas aeruginosa PA14 by Etest method
Summary of the method: (§2)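 Etest MIC. Overnight LB cultures at 37°C were diluted in sterile 0.85% NaCl to about 1 × 10^7 CFU/ml. 100 µl was spread on Mueller-Hinton agar, one strip was placed per plate, and plates were incubated at 37°C for 18 h. Equal cell numbers were seeded per plate, and results were verified in triplicate. PA14 wild type was included in each set as a susceptibility control.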

[4] = tested on: Pseudomonas aeruginosa; experiment: Antimicrobial activity against Pseudomonas aeruginosa PA14 PA0807 harboring ampDh3 mutant gene by Etest method; summary of the method: as §1
[5] = tested on: Pseudomonas aeruginosa; experiment: Antimicrobial activity against Pseudomonas aeruginosa PA14 PA1348 harboring mutation in conserved hypothetical protein by Etest method; summary of the method: as §1
[6] = tested on: Pseudomonas aeruginosa; experiment: Antimicrobial activity against Pseudomonas aeruginosa PA14 PA14_15600 harboring mutation in conserved hypothetical protein by Etest method; summary of the method: as §1
[7] = tested on: Pseudomonas aeruginosa; experiment: Antimicrobial activity against Pseudomonas aeruginosa PA14 PA14_23420 harboring mutation in putative zinc-binding dehydrogenase by Etest method; summary of the method: as §1
[8] = tested on: Pseudomonas aeruginosa; experiment: Antimicrobial activity against Pseudomonas aeruginosa PA14 PA14_06490 harboring mutation in hypothetical protein by Etest method; summary of the method: as §1
[9] = tested on: Pseudomonas aeruginosa; experiment: Antimicrobial activity against Pseudomonas aeruginosa PA14 PA1553 harboring mutation in putative cytochrome c oxidase, cbb3 type, subunit II by Etest method; summary of the method: as §1
[10] = tested on: Pseudomonas aeruginosa; experiment: Antimicrobial activity against Pseudomonas aeruginosa PA14 PA2487 harboring mutation in hypothetical protein by Etest method; summary of the method: as §1
[11] = tested on: Pseudomonas aeruginosa; experiment: Antimicrobial activity against Pseudomonas aeruginosa PA14 PA2621 harboring clpS mutant gene by Etest method; summary of the method: as §1
[12] = tested on: Pseudomonas aeruginosa; experiment: Antimicrobial activity against Pseudomonas aeruginosa PA14 PA2797 harboring mutation in putative anti-anti-sigma factor by Etest method; summary of the method: as §1
[13] = tested on: Pseudomonas aeruginosa; experiment: Antimicrobial activity against Pseudomonas aeruginosa PA14 PA3141 harboring wbpM mutant gene by Etest method; summary of the method: as §1
[14] = tested on: Pseudomonas aeruginosa; experiment: Antimicrobial activity against Pseudomonas aeruginosa PA14 PA3247 harboring mutation in putative aspartyl aminopeptidase by Etest method; summary of the method: as §1
[15] = tested on: Pseudomonas aeruginosa; experiment: Antimicrobial activity against Pseudomonas aeruginosa PA14 PA3259 harboring mutation in conserved hypothetical protein by Etest method; summary of the method: as §2
[16] = tested on: Pseudomonas aeruginosa; experiment: Antimicrobial activity against Pseudomonas aeruginosa PA14 PA3589 harboring mutation in acetyl-coenzyme A (CoA) acetyltransferase (thiolase) by Etest method; summary of the method: as §2
[17] = tested on: Pseudomonas aeruginosa; experiment: Antimicrobial activity against Pseudomonas aeruginosa PA14 PA3667 harboring mutation in putative cysteine sulfinate desulfinase by Etest method; summary of the method: as §2
[18] = tested on: Pseudomonas aeruginosa; experiment: Antimicrobial activity against Pseudomonas aeruginosa PA14 PA3704 harboring wspE mutant gene by Etest method; summary of the method: as §2
[19] = tested on: Pseudomonas aeruginosa; experiment: Antimicrobial activity against Pseudomonas aeruginosa PA14 PA4402 harboring argJ mutant gene by Etest method; summary of the method: as §2
[20] = tested on: Pseudomonas aeruginosa; experiment: Antimicrobial activity against Pseudomonas aeruginosa PA14 PA4527 harboring pilC mutant gene by Etest method; summary of the method: as §2
[21] = tested on: Pseudomonas aeruginosa; experiment: Antimicrobial activity against Pseudomonas aeruginosa PA14 PA4550 harboring fimU mutant gene by Etest method; summary of the method: as §2
[22] = tested on: Pseudomonas aeruginosa; experiment: Antimicrobial activity against Pseudomonas aeruginosa PA14 PA4946 harboring mutL mutant gene by Etest method; summary of the method: as §2
[23] = tested on: Pseudomonas aeruginosa; experiment: Antimicrobial activity against Pseudomonas aeruginosa PA14 PA5002 harboring mutation in hypothetical protein by Etest method; summary of the method: as §2
[24] = tested on: Pseudomonas aeruginosa; experiment: Antimicrobial activity against Pseudomonas aeruginosa PA14 PA5005 harboring mutation in putative carbamoyltransferase by Etest method; summary of the method: as §2
[25] = tested on: Pseudomonas aeruginosa; experiment: Antimicrobial activity against Pseudomonas aeruginosa PA14 PA5443 harboring uvrD mutant gene by Etest method; summary of the method: as §2
[26] = tested on: Pseudomonas aeruginosa; experiment: Antimicrobial activity against Pseudomonas aeruginosa PA14 PA0011 harboring mutation in putative 2-OH-lauroyltransferase by Etest method; summary of the method: as §1
[27] = tested on: Pseudomonas aeruginosa; experiment: Antimicrobial activity against Pseudomonas aeruginosa PA14 PA0401 harboring mutation in Noncatalytic dihydroorotase-like protein by Etest method; summary of the method: as §1
[28] = tested on: Pseudomonas aeruginosa; experiment: Antimicrobial activity against Pseudomonas aeruginosa PA14 PA0420 harboring bioA mutant gene by Etest method; summary of the method: as §1
[29] = tested on: Pseudomonas aeruginosa; experiment: Antimicrobial activity against Pseudomonas aeruginosa PA14 PA0503 harboring mutation in Putative biotin synthesis protein BioC by Etest method; summary of the method: as §1
[30] = tested on: Pseudomonas aeruginosa; experiment: Antimicrobial activity against Pseudomonas aeruginosa PA14 PA0766 harboring mucD mutant gene by Etest method; summary of the method: as §1
[31] = tested on: Pseudomonas aeruginosa; experiment: Antimicrobial activity against Pseudomonas aeruginosa PA14 PA0770 harboring rnc mutant gene by Etest method; summary of the method: as §1
[32] = tested on: Pseudomonas aeruginosa; experiment: Antimicrobial activity against Pseudomonas aeruginosa PA14 PA14_07490/07510 harboring mutation in intergenic region by Etest method; summary of the method: as §1
[33] = tested on: Pseudomonas aeruginosa; experiment: Antimicrobial activity against Pseudomonas aeruginosa PA14 PA14_59780 harboring rcsC mutant gene by Etest method; summary of the method: as §1
[34] = tested on: Pseudomonas aeruginosa; experiment: Antimicrobial activity against Pseudomonas aeruginosa PA14 PA2128 harboring cupA1 mutant gene by Etest method; summary of the method: as §1
[35] = tested on: Pseudomonas aeruginosa; experiment: Antimicrobial activity against Pseudomonas aeruginosa PA14 PA2963 harboring mutation in putative aminodeoxychorismate lyase by Etest method; summary of the method: as §1
[36] = tested on: Pseudomonas aeruginosa; experiment: Antimicrobial activity against Pseudomonas aeruginosa PA14 PA2970 harboring rpmF mutant gene by Etest method; summary of the method: as §1
[37] = tested on: Pseudomonas aeruginosa; experiment: Antimicrobial activity against Pseudomonas aeruginosa PA14 PA3050 harboring pyrD mutant gene by Etest method; summary of the method: as §1
[38] = tested on: Pseudomonas aeruginosa; experiment: Antimicrobial activity against Pseudomonas aeruginosa PA14 PA3262 harboring fklB mutant gene by Etest method; summary of the method: as §2
[39] = tested on: Pseudomonas aeruginosa; experiment: Antimicrobial activity against Pseudomonas aeruginosa PA14 PA3433 harboring mutation in putative transcriptional regulator, LysR family by Etest method; summary of the method: as §2
[40] = tested on: Pseudomonas aeruginosa; experiment: Antimicrobial activity against Pseudomonas aeruginosa PA14 PA4005 harboring mutation in conserved hypothetical protein by Etest method; summary of the method: as §2
[41] = tested on: Pseudomonas aeruginosa; experiment: Antimicrobial activity against Pseudomonas aeruginosa PA14 PA4745 harboring nusA mutant gene by Etest method; summary of the method: as §2
[42] = tested on: Pseudomonas aeruginosa; experiment: Antimicrobial activity against Pseudomonas aeruginosa PA14 PA4753 harboring mutation in putative RNA-binding protein by Etest method; summary of the method: as §2
[43] = tested on: Pseudomonas aeruginosa; experiment: Antimicrobial activity against Pseudomonas aeruginosa PA14 PA5130 harboring mutation in putative rhodanese-like domain protein by Etest method; summary of the method: as §2
[44] = tested on: Pseudomonas aeruginosa; experiment: Antimicrobial activity against Pseudomonas aeruginosa PA14 PA5174 harboring mutation in putative beta-ketoacyl synthase by Etest method; summary of the method: as §2
[45] = tested on: Pseudomonas aeruginosa; experiment: Antimicrobial activity against Pseudomonas aeruginosa PA14 PA5288 harboring glnK mutant gene by Etest method; summary of the method: as §2
[46] = tested on: Pseudomonas aeruginosa; experiment: Antimicrobial activity against Pseudomonas aeruginosa PA14 PA5366 harboring pstB mutant gene by Etest method; summary of the method: as §2
[47] = tested on: Pseudomonas aeruginosa; experiment: Antimicrobial activity against Pseudomonas aeruginosa PA14 PA14_23430 harboring mutation in putative heparinase by Etest method; summary of the method: as §1

CC(C)(O/N=C(\C(=O)N[C@@H]1C(=O)N2C(C(=O)[O-])=C(C[n+]3ccccc3)CS[C@H]12)c1csc(N)n1)C(=O)O [CEFTAZIDIME]
MIC [1]: 2 µg/mL (≈ 3.66 µM)
MIC [2]: 2 µg/mL (≈ 3.66 µM)
MIC [3]: 0.75 µg/mL (≈ 1.37 µM)
MIC [4]: 0.75 µg/mL (≈ 1.37 µM)
MIC [5]: 1.5 µg/mL (≈ 2.74 µM)
MIC [6]: 1.5 µg/mL (≈ 2.74 µM)
MIC [7]: 2 µg/mL (≈ 3.66 µM)
MIC [8]: 2 µg/mL (≈ 3.66 µM)
MIC [9]: 0.75 µg/mL (≈ 1.37 µM)
MIC [10]: 2 µg/mL (≈ 3.66 µM)
MIC [11]: 4 µg/mL (≈ 7.32 µM)
MIC [12]: 3 µg/mL (≈ 5.49 µM)
MIC [13]: 2 µg/mL (≈ 3.66 µM)
MIC [14]: 2 µg/mL (≈ 3.66 µM)
MIC [15]: 1.5 µg/mL (≈ 2.74 µM)
MIC [16]: 2 µg/mL (≈ 3.66 µM)
MIC [17]: 3 µg/mL (≈ 5.49 µM)
MIC [18]: 2 µg/mL (≈ 3.66 µM)
MIC [19]: 3 µg/mL (≈ 5.49 µM)
MIC [20]: 2 µg/mL (≈ 3.66 µM)
MIC [21]: 2 µg/mL (≈ 3.66 µM)
MIC [22]: 1.5 µg/mL (≈ 2.74 µM)
MIC [23]: 1.5 µg/mL (≈ 2.74 µM)
MIC [24]: 3 µg/mL (≈ 5.49 µM)
MIC [25]: 1.5 µg/mL (≈ 2.74 µM)
MIC [26]: 0.38 µg/mL (≈ 0.695 µM)
MIC [27]: 0.38 µg/mL (≈ 0.695 µM)
MIC [28]: 0.5 µg/mL (≈ 0.915 µM)
MIC [29]: 0.5 µg/mL (≈ 0.915 µM)
MIC [30]: 0.38 µg/mL (≈ 0.695 µM)
MIC [31]: 0.5 µg/mL (≈ 0.915 µM)
MIC [32]: 0.5 µg/mL (≈ 0.915 µM)
MIC [33]: 0.38 µg/mL (≈ 0.695 µM)
MIC [34]: 0.5 µg/mL (≈ 0.915 µM)
MIC [35]: 0.75 µg/mL (≈ 1.37 µM)
MIC [36]: 0.5 µg/mL (≈ 0.915 µM)
MIC [37]: 0.5 µg/mL (≈ 0.915 µM)
MIC [38]: 0.75 µg/mL (≈ 1.37 µM)
MIC [39]: 0.5 µg/mL (≈ 0.915 µM)
MIC [40]: 0.75 µg/mL (≈ 1.37 µM)
MIC [41]: 0.75 µg/mL (≈ 1.37 µM)
MIC [42]: 0.25 µg/mL (≈ 0.457 µM)
MIC [43]: 0.75 µg/mL (≈ 1.37 µM)
MIC [44]: 1 µg/mL (≈ 1.83 µM)
MIC [45]: 0.5 µg/mL (≈ 0.915 µM)
MIC [46]: 0.75 µg/mL (≈ 1.37 µM)
MIC [47]: 2 µg/mL (≈ 3.66 µM)

Source: ChEMBL document CHEMBL1687778, “Genetic determinants involved in the susceptibility of Pseudomonas aeruginosa to beta-lactam antibiotics” (2010)
